Common to all, as to assay type: functional
Experiment [1] relates to Mus musculus. In words: Effective dose to produce anticonvulsant activity using maximal electroshock assay (MES) evaluated in mice after oral administration. In short, it runs like this:
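Mice given oral doses as a suspension in 5% acacia/water. Corneal electroshock (40 mA, 0.1 s, ac). Retest at the time of peak effect with at least four doses, 12 mice per dose. ED50 is for prevention of tonic-extensor convulsions, by Litchfield–Wilcoxon with 95% confidence limits.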

In experiment [2] the test system is Mus musculus. In words: Time to peak anticonvulsant effect (TPE) evaluated in mice after oral administration. In short, it runs like this:
(§1)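 Three groups of mice given a range of oral doses in 5% acacia/water. Challenged by corneal MES (40 mA, 0.1 s, ac) at 0.5, 1, 2, 3 and 4 h posttreatment. Time of peak protection against seizures recorded.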

Experiment [3] has as its system Mus musculus. In words: Anticonvulsant activity using hexobarbital-induced (100 mg/kg dose was administered intraperitoneally) sleeping time assay evaluated in mice. In short, it runs like this:
(§2)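 Groups of 10 fasted mice dosed orally with test compound in 5% acacia/water; at the previously determined time of peak effect, hexobarbital given ip, solubilized with stoichiometric NaOH. Duration of loss of righting reflex monitored. Mean ± SEM for 10 animals, compared against vehicle controls.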

The subject of experiment [4] is Mus musculus. Put plainly: Effective dose to produce anticonvulsant activity using horizontal screen test (HS) evaluated in mice after oral administration. The essentials: (§3)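 Fasted male CF1 mice (20–25 g), oral suspension in 5% acacia/water. Each mouse placed on a screen, rod rotated 180°, and return to the top within 1 min scored. Peak time found at 0.5–4 h. Retest at that time with at least four doses, 12 mice per dose. ED50 by Litchfield–Wilcoxon with 95% confidence limits.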

Experiment [5] has as its system Mus musculus. In words: Anticonvulsant activity using hexobarbital-induced (100 mg/kg dose was administered intraperitoneally)sleeping time assay evaluated in mice. In short, it runs like this:
as §2

Experiment [6] has as its system Mus musculus. In words: Anticonvulsant activity using hexobarbital-induced (100 mg/kg dose was administered intraperitoneally) sleeping time assay evaluated in mice after oral administration. In short, it runs like this:
as §2

Experiment [7] has as its system Mus musculus. In words: Time to peak anticonvulsant effect (TPE) was determined in mice after oral administration. The essentials:
as §1

Experiment [8] deals with Mus musculus. Put plainly: Effective dpse to produce anticonvulsant activity using horizontal screen test (HS) evaluated in mice after oral administration. In short, it runs like this:
as §3

Structures are written as SMILES.

The compound `CC(O)(Cn1ccnc1)c1ccc2c(c1)Cc1ccccc1-2` (centres undefined) returned an ED50 in experiment [1] of 10 mg/kg.

In turn, `c1ccc(OCCn2ccnc2)cc1` had a TPE in experiment [2] of 4 h. The ED50 was 130 mg/kg in experiment [1] and over 280 mg/kg in experiment [4]. In experiment [3], the “Hexobarb ST” value was determined as 434.2 min.

The compound `Cl.c1ccc(-c2ccccc2OCCCCn2ccnc2)cc1` had a TPE in experiment [2] of 0.5 h. Besides, the ED50 is 29.8 mg/kg in experiment [1] and over 200 mg/kg in experiment [4]. Also, in experiment [3], the “Hexobarb ST” value turned out to be 124.3 min.

The compound `Cl.c1ccc(-c2ccc(OCCn3ccnc3)cc2)cc1` gave a TPE in experiment [2] of 2 h. Moreover, the ED50 in experiment [1] is 44 mg/kg; in experiment [4] it was over 400 mg/kg. The “Hexobarb ST” value in experiment [5] was determined as 697.5 min.

In experiment [2], `Cl.c1ccc(-c2cccc(OCCn3ccnc3)c2)cc1` registered a TPE of 4 h. Moreover, the ED50 was 20.5 mg/kg in experiment [1] and over 200 mg/kg in experiment [4]. Also, the “Hexobarb ST” value in experiment [3] is 334 min.

Regarding `Cl.c1ccc(-c2ccccc2OCCn2ccnc2)cc1`, the ED50 is 15.5 mg/kg in experiment [1] and 320 mg/kg in experiment [4]. Further, the “Hexobarb ST” value in experiment [6] stood at 252.1 min. Moreover, the TPE in experiment [7] stood at 1 h.

As for `Cl.c1ccc(-c2ccccc2OCCCn2ccnc2)cc1`, the TPE in experiment [2] is 1 h. Moreover, the ED50 was 21.3 mg/kg in experiment [1] and over 280 mg/kg in experiment [4]. Besides, the “Hexobarb ST” value in experiment [3] is listed as 126.7 min.

In experiment [1], `O=C(Cn1ccnc1)c1ccc2ccccc2c1` [NAFIMIDONE] came in with an ED50 of 56 mg/kg.

In experiment [2], `O=C1NC(=O)C(c2ccccc2)(c2ccccc2)N1` [PHENYTOIN] showed a TPE of 1 h. The values for the ED50 in experiment [1] and in experiment [8] were 9.4 mg/kg and 210 mg/kg, respectively.

Values taken from ChEMBL document CHEMBL1123750, “Imidazole anticonvulsants: structure-activity relationships of [(biphenylyloxy)alkyl]imidazoles” (1987).
